The subject of series [1] is HCT-8 (colon) cancer cell line. Kind of series: in vitro cytotoxicity. In kind it is cell-based, human. To be noted: HCT-8 colon cells; compared with KB and DU145. The method in brief:
(§1)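 Cells grown in RPMI-1640 with 25 mM HEPES, 0.25% sodium bicarbonate, 10% FBS and 100 μg/mL kanamycin. Freshly trypsinized cells were seeded at 5000 per well, and test compound was added from DMSO-diluted stock. After three days, cells were fixed with cold 10% TCA and stained with 0.4% sulforhodamine B, and the solubilized dye was read at 562 nm.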

Series [2] deals with A549 (lung) cancer cell line. Kind of series: in vitro cytotoxicity. In kind it is cell-based, human. As to conditions: A549 lung cells; compared with KB and DU145. Summed up:
as §1

The test system of series [3] is KB (nasopharyngeal) cancer cell line. The series is described as follows: in vitro cytotoxicity. The class given is cell-based, human. To be noted: KB versus the other cancer cell lines.
Series [4] deals with DU145 (prostate) cancer cell line. Kind of series: in vitro cytotoxicity. As to conditions: DU145 versus the other cancer cell lines. The class given is cell-based, human.
Series [5] deals with human neutrophils. Kind of series: superoxide anion generation by human neutrophils in response to fMLP/CB. In kind it is cell-based. As to conditions: Neutrophil.
A further series has as its target α-glucosidase (Saccharomyces cerevisiae, UniProt P53341). As to conditions: previous report; cited from earlier work.
For series [6], the system named is human neutrophils. Kind of series: elastase release by human neutrophils in response to fMLP/CB. To be noted: read-out: elastase IC50, mean ± S.E.M. (n = 3–4). The class given is cell-based.

Sequence of α-glucosidase (P53341 whole entry): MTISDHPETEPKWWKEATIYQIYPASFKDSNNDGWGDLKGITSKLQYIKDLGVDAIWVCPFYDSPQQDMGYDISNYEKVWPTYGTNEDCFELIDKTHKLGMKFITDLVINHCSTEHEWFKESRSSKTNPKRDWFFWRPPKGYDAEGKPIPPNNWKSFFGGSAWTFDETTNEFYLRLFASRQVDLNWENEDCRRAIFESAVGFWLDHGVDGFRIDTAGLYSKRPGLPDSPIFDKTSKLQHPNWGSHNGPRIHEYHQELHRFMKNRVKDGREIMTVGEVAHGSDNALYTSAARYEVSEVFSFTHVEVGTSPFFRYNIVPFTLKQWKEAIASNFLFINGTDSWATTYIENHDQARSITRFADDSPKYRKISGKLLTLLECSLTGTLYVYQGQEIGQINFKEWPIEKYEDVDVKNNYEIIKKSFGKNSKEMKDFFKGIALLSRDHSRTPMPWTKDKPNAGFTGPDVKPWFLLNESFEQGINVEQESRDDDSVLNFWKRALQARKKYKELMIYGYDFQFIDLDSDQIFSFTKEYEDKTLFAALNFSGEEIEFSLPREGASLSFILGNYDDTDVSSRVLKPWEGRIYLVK

In the case of `C/C(=C/CC[C@](C)(O)[C@H]1CC[C@]2(C)[C@@H]1[C@H](O)C[C@@H]1[C@@]3(C)CC[C@H](O)C(C)(C)[C@@H]3[C@@H](O[C@@H]3O[C@H](CO)[C@@H](O)[C@H](O)[C@H]3O[C@@H]3O[C@H](CO)[C@@H](O)[C@H](O)[C@H]3O)C[C@]12C)CO` [Compound 1, panajaponol A], the cytotoxicity result in series [1] and in series [2] was “significantly less susceptible” throughout. For the same compound, the selective cytotoxic activity result in series [3] and in series [4] was “greater than two- to three-fold selective” each time. Take `CC1(C)CC[C@]2(C(=O)O[C@@H]3O[C@H](CO)[C@@H](O)[C@H](O)[C@H]3O)CC[C@]3(C)C(=CC[C@@H]4[C@@]5(C)CC[C@H](O[C@@H]6O[C@H](C(=O)O)[C@@H](O[C@H]7O[C@@H](CO)[C@H](O)[C@H]7O)[C@H](O[C@@H]7O[C@H](CO)[C@@H](O)[C@H](O)[C@H]7O)[C@H]6O)C(C)(C)[C@@H]5CC[C@]43C)[C@@H]2C1` [Compound 9, stipuleanoside R2]: in the series on human neutrophils [5] (read-out: IC50 values, inhibition of superoxide anion generation and elastase release), the IC50 fell in the range of 0.78 to 43.6 µM. Turning to `CCCCCCC/C=C\CC#CC#CC(O)CC` (stereo not drawn) [Compound 25, panaxjapyne A], the “inhibition of α-glucosidase activity” value on α-glucosidase is recorded as “strongly inhibited”. On to `C=CCCCCC[C@H](O)[C@@H](O)CC#CC#C[C@@H](O)CC` [Compound 27, panaxjapyne C], for which the “inhibition of α-glucosidase activity” value on α-glucosidase is on record as “strongly inhibited”.

In the case of `C=C[C@@H](O)C#CC#CC/C=C\CCCCCCC` [Compound 28, (3R)-(−)-falcarinol], the “inhibition of α-glucosidase activity” value at α-glucosidase was “strongly inhibited”. Take `C=C[C@H](O)C#CC#C/C=C/[C@@H](O)CCCCCCC` [Compound 29, (3S,10S)-panaxydiol]: the “inhibition of α-glucosidase activity” value at α-glucosidase was “strongly inhibited”.

Turning to `C=C[C@H](O)C#CC#CC[C@@H](O)[C@H](O)CCCCCCC` [Compound 30, (3S,9R,10R)-panaxytriol], the “inhibition of α-glucosidase activity” value at α-glucosidase is given as “strongly inhibited”.

`c1ccc2c(c1)[I+]c1ccccc1-2` [DPI, Diphenyleneiodonium, reference compound]: the IC50 with human neutrophils [5] (read-out: superoxide IC50) was 1.02 ± 0.35 µM. Take `O=S(=O)(F)Cc1ccccc1` [PMSF, phenylmethylsulfonyl fluoride]: the IC50 in the series on human neutrophils [6] stood at 95 ± 25 µM.

The values are drawn from article PMC3092375 (Journal of natural products, 2011).
